# p-CIP stab down = p/CIP-EGFP fusion destabilizers, primary screen, fluorescence, F442A cells | decrease of EGFP signal, % at 10 µM | 290,000 tested, 0.01% active | Q05BA5 | 16 h;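 active means EGFP signal decrease of at least 30% at 10 µM or well 3 SD below plate mean, unless failing retest; inactive means the rest, including hits failing retest or dose response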
# V-ATPase pHluor = regulators of yeast V-ATPase proton pumping, primary screen, pHLuorin cytosolic pH fluorescence | response, % at 10 µM | S. cerevisiae | 350,000 tested, 0.37% active; in the data active means response mostly above about 7.3%, no sharp cut-off; inactive means mostly below about 5.4%; further: actives read high
# Cl transport mod = KCC2 cotransporter modulators, thallium flux, primary screen, cell-based, HEK293 KCC2, FluoZin-2 fluorescence, MLSMR; Solute carrier family 12 member 5 (Homo sapiens), Q9H2X9; KCC2 cells, thallium flux FluoZin-2 fluorescence; B-score of Tl+ flux slope (higher = more flux/activation; lower = inhibition) at 10 µM; 190,000 tested, 2.2% active; AID 1456, 2008;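 active means thallium flux slope and its plate-corrected score both differing from the plate sample mean at a set confidence after two filtering rounds, in either direction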;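 further: slope of fluorescence scaled to starting intensity during 10 to 20 s after thallium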
# Dynein cargo inh = inhibitors of GR-EGFP nuclear translocation, primary screen, dynein cargo transport inhibitor project, imaging, high-content, 3617.4 mouse cells; test concentration mostly 20 µM; stimulated with dexamethasone, 1 µM; hits give low values; z-score, hits read low; 220,000 tested, 0.47% active;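 active means plate z-score of nuclear minus cytoplasmic receptor signal below a set negative limit, without overly bright fluorescence or cell loss, cut at about -3.5 in these data, passing the limit was not always enough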;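 further: z-score of nuclear minus cytoplasmic ring GR-EGFP intensity difference per well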
#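 Buffer or medium: tetracycline-free induction medium containing charcoal-stripped FBS / Reagent: dexamethasone agonist, 1.0 µM final, for 30 min / Technique: automated 10x imaging of fixed Hoechst-stained cells / Times: induction 48 h, compound 1 h, agonist 30 min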
# ABCB6 inh 2 = ABCB6 transporter inhibitors, primary screen, K562-ABCB6 cells, flow cytometry, MLPCN library; 360,000 tested, 0.19% active; K562-ABCB6 porphyrin accumulation, 1 h; hits give low values; AID 602162, 2011; fluorescence ratio to DMSO, % at 10 µM; ATP-binding cassette sub-family B member 6 (Homo sapiens), Q9NP58;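 active means fluorescence ratio to DMSO below 75%, the collection mean minus 3 SD; inconclusive means too few cells collected in the well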;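 further: signal is porphyrin accumulated inside mitochondria; 100% equals median channel fluorescence of DMSO control wells; lower ratio means ABCB6 inhibition with less porphyrin fluorescence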
# KCC2 sec1 = KCC2 modulators in sodium-free buffer, confirmation, cell-based, HEK293 KCC2, thallium flux, secondary assay; shares compounds with Cl transport mod; FluoZin2 fluorescence; hits give high values; normalised thallium flux (F/F0 slope) at 10 µM; 3,700 tested, 15% active; AID 1713, 2009;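 active means thallium flux slope above the same plate's solvent-only control mean plus 3 SD; inconclusive means the two replicate wells disagree; inactive means no significant difference from solvent-only control wells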
# KCC2 bumet counter = thallium flux persisting under bumetanide in KCC2 cells, confirmation, counter-screen for KCC2 modulator project, cell-based, HEK293 KCC2, FluoZin2, secondary assay 3 | shares compounds with Cl transport mod | HEK293-KCC2 + bumetanide/ouabain; hits give high values | normalized thallium flux at 10 µM | 3,700 tested, 49% active | AID 1714, 2009;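 active means thallium entry rate above the same plate's blocked-transporter control wells by more than 3 SD; inconclusive means the two repeat wells disagree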;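 further: raw slope of fluorescence over initial fluorescence between 10 and 20 s after thallium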
# KCC2 secondary2 = KCC2 modulators without ouabain present, confirmation, cell-based, HEK293 KCC2, thallium flux, FluoZin2, secondary assay 2; shares compounds with Cl transport mod; thallium flux FluoZin2 fluorescence; actives lie on both sides; F/F0 rise rate, 10–20 s post-thallium; normalized thallium flux at 10 µM; 3,700 tested, 23% active; AID 1715, 2009;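 active means thallium flux slope more than 3 SD above or below the plate's solvent-only control mean, mostly below; inconclusive means the two repeat wells disagreed; inactive means no significant shift from solvent-only controls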;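 further: raw slope with 0.1% DMSO as baseline and bumetanide as block control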
# HEK counter1 = thallium flux modulation in parental HEK cells, confirmation, counter-screen for KCC2 modulator project, cell-based, counterscreen 1. shares compounds with Cl transport mod. HEK293 parental cells, thallium flux FluoZin2, ouabain; baseline-ratio fluorescence slope, 10–20 s after thallium. thallium flux rate (normalised fluorescence) at 10 µM. 3,700 tested, 46% active. AID 1716, 2009;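 active means thallium flux rate significantly above the same plate's solvent-only control wells, beyond their mean plus 3 SD; inconclusive means the two replicate wells gave conflicting results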
# KCC2 retest ouab = KCC2 inhibitors and activators, ouabain retest, confirmation, HEK-KCC2 cells; shares compounds with Cl transport mod; HEK293-KCC2, thallium flux FluoZin2 fluorescence; bidirectional: low = inhibitor, high = activator; raw Tl+ flux slope (below DMSO = inhibition, above = activation) at 10 µM; 3,700 tested, 48% active; AID 1717, 2009;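 active means thallium flux slope beyond 3 SD from same-plate DMSO control mean in most replicates, usually higher, sometimes lower; inconclusive means repeat tests gave conflicting results; inactive means no significant difference from controls in most replicates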;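 further: slope of initial-normalized fluorescence between seconds 10 and 20 after thallium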
# HEK293 Tl flux2 = native HEK Tl+ uptake effects, second counter-screen – HEK cells, counterscreen 2, counter-screen for KCC2 modulator project, confirmation; shares compounds with Cl transport mod; HEK293 parental, thallium flux FluoZin-2 fluorescence slope; thallium flux slope at 10 µM; 3,700 tested, 33% active; AID 1718, 2009;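 active means thallium flux slope above the same plate's solvent-control mean plus 3 SD in both duplicate wells; inconclusive means duplicate wells that disagreed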;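 further: run without ouabain in cells lacking the KCC2 cotransporter; slope of fluorescence scaled to its starting value between 10 and 20 s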
# Active calls of the source: *; ? = inconclusive; . = not tested or not shown. Many of the other results were omitted from the sample, so hits are more common in it than they were.
SMILES,p-CIP stab down,V-ATPase pHluor,Cl transport mod,Dynein cargo inh,ABCB6 inh 2,KCC2 sec1,KCC2 bumet counter,KCC2 secondary2,HEK counter1,KCC2 retest ouab,HEK293 Tl flux2
CCCCCn1nnc2c(=O)oc3ccccc3c21,16.7,-2.0,.,-0.694,102.0,0.0141,0.00446,0.0228*,0.00529*,0.0105*,?
Cc1ccc(CCNC(=O)Cn2cccc2)cc1,-5.5,9.5,.,-0.295,97.0,0.0115,0.00641,0.0311,0.00784,0.0227,0.01
O=C1CC(=Nc2ccc([N+](=O)[O-])cc2)NN1c1c(Cl)cc(Cl)cc1Cl,.,2.1,.,.,96.0,.,.,.,.,.,.
O=C(CCCN1C(=O)/C(=C/c2ccccc2Cl)SC1=S)NNC(=O)c1cccnc1,-16.1,-3.7,-4.91*,1.09,104.0,0.00901,0.00502,0.031,0.00692,0.0165*,0.0106
Cc1cc(C)c(NC(=S)NC(=O)c2c(Cl)c(C)nn2C)c([N+](=O)[O-])c1,3.7,2.5,41.6*,0.664,99.0,0.0191*,0.165*,?,0.0472*,0.0606*,0.0163*
C=CCn1c(SCC#N)nc2c(c1=O)C(C)(C)Cc1ccccc1-2,-10.0,2.8,-0.133,-0.609,100.0,0.0061,0.00502,0.031,?,0.0184,0.00902
CC(C)Cn1c(N)c(C(=O)CSc2ccc3c(c2)OCCO3)c(=O)n(C)c1=O,-23.2,-1.8,-0.701,-0.83,80.0,.,.,.,.,.,.
CCCc1cc(-c2n[nH]c(=S)n2-c2cccc(C)c2)cs1,9.4,-0.2,106*,-0.212,101.0,0.022*,0.203*,0.0401,0.0581*,0.0622*,0.0166*
CC(C)CC(c1nnnn1Cc1cccs1)N1CCN(c2nc3ccccc3s2)CC1 (stereo not given),-11.0,-0.4,-5.11*,-0.0933,90.0,0.006,0.00498,?,0.00756,?,0.0112
COc1ccc2[nH]c(=O)c(CN(CCc3ccccc3)Cc3nnnn3CC3CCCO3)cc2c1 (stereo not given),-14.5,-2.9,0.0905,3.43,91.0,.,.,.,.,.,.
Cc1cccn2c(=O)c(/C=C(\C#N)C(=O)NC3CCS(=O)(=O)C3)c(Oc3ccc(F)cc3)nc12 (stereo not given),0.1,4.1,.,.,89.0,.,.,.,.,.,.
Cn1c(-c2sccc2OCc2ccc(Cl)cc2Cl)n[nH]c1=S,-16.4,1.8,5.24*,-0.646,91.0,0.00645,0.0134*,0.0261,0.0118*,0.0168,0.012*
OCCN(Cc1ccccc1)CC(O)COc1ccc2c(c1)OCO2 (stereo not given),-7.0,-2.6,.,.,110.0,.,.,.,.,.,.
CCc1ccc(OCC(=O)NNC(=O)CSc2ncnc3sc(C)c(C)c23)cc1,-21.0,0.4,4.48*,0.604,98.0,?,0.0147*,0.0289,0.0102*,?,0.00981

# Bioassay records as filed in PubChem BioAssay.
